Reference: ChEMBL document CHEMBL5096187, “Efficient Synthesis and Bioevaluation of Novel Dual Tubulin/Histone Deacetylase 3 Inhibitors as Potential Anticancer Agents” (J Med Chem, 2021)
Activity calls are given as the source filed them. No cut-off for these calls is given here.

Assays:
HCT-116 = assay: Antiproliferative activity against human HCT-116 cells assessed as inhibition of cell viability measured for 48 hrs by microplate reader based MTT assay; assay type: functional; details: HCT-116, 48 h
Method in brief: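 Cells grown in RPMI-1640 with 10% FBS and seeded at 5000 cells/well. After overnight attachment, compound was added in medium with 0.1% DMSO for 48 h at 37 °C. Read-out was MTT for HCT-116, B16-F10 and A549, and CCK-8 for Jurkat (0.5 mg/mL, 4 h), with absorbance at 570 nm. IC50 from nonlinear regression; at least three independent experiments.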

[1] = Antiproliferative activity against human YCC-11 cells assessed as inhibition of cell viability; assay type: functional, cell-based
[2] = Antiproliferative activity against human YCC3/7 cells assessed as inhibition of cell viability; assay type: functional, cell-based
Tubulin = Tubulin (Sus scrofa, UniProt P02554+P02550); assay: Inhibition of pig brain tubulin polymerization by spectrometric method
Method in brief: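 Phosphocellulose-purified pig brain tubulin mixed with graded compound concentrations in PEM buffer (100 mM PIPES, 1 mM MgCl2, 1 mM EGTA) plus 1 mM GTP and 5% glycerol. Absorbance at 340 nm and 37 °C; plateau absorbance used to calculate IC50.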

Tubulin (Sus scrofa) [3] = target: T1, Tubulin (Sus scrofa) (UniProt P02554+P02550); assay: Inhibition of pig brain tubulin polymerization measured after 20 mins by spectrometric method; details: dose 0.8-25 µM, DDE = dose-dependent effect
Method in brief: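 Tubulin purified from pig brain microtubule protein (three assembly/disassembly cycles, then phosphocellulose chromatography). Tubulin mixed with compound in PEM buffer (100 mM PIPES, 1 mM MgCl₂, 1 mM EGTA) plus 1 mM GTP and 5% glycerol. Polymerization followed at 340 nm, 37 °C. Inhibition versus vehicle at 20 min; plateau absorbance used.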

Tubulin (Sus scrofa) [4] = target: T1, Tubulin (Sus scrofa); assay: Inhibition of pig brain tubulin polymerization in mouse B16-F10 cells assessed as disruption of microtubule network at 100 nM measured for 6 hrs by immunofluorescence assay; assay type: cell-based
Method in brief: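 B16-F10 cells on glass coverslips exposed 6 h to test agent or 0.1% DMSO vehicle, fixed in 4% paraformaldehyde, permeabilized with 0.2% Triton X-100 in PBS, blocked 30 min with goat serum, then anti-β-tubulin monoclonal 1 h at 37 °C, fluorescent secondary and DAPI nuclear stain. Microtubule network judged by fluorescence or confocal microscopy.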

B16-F10 [5] = assay: Inhibition of cell migration in mouse B16-F10 cells assessed as reduction in wound area ratio measured at 25 nM incubated for 24 hrs by wound healing assay; assay type: functional; parameters: scale not given: the % may be the effect or the level left
Method in brief: (§1)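 Confluent B16-F10 monolayers, seeded overnight, were scratched with a pipette tip and washed to remove debris. Cells were then treated, and phase-contrast images were taken at 0 and 24 h. Migration distance or wound area measured manually against DMSO control; n = 3.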

B16-F10 [6] = assay: Inhibition of cell migration in mouse B16-F10 cells assessed as reduction in wound area ratio measured at 50 nM incubated for 24 hrs by wound healing assay; assay type: functional; parameters: scale not given: the % may be the effect or the level left; method in brief: as §1
B16-F10 [7] = assay: Inhibition of cell migration in mouse B16-F10 cells assessed as reduction in wound area ratio measured at 100 nM incubated for 24 hrs by wound healing assay; assay type: functional; parameters: scale not given: the % may be the effect or the level left; method in brief: as §1
B16-F10 [8] = assay: Inhibition of colony formation in mouse B16-F10 cells assessed as reduction in number of colonies at 100 nM incubated for 24 hrs; assay type: functional, cell-based
Method in brief: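 1000 B16-F10 cells seeded and cultured 24 h at 37 °C, then exposed to compound for 24 h. Medium was then replaced and cells grown 10–14 days. Colonies fixed with 4% paraformaldehyde for 30 min, stained with 0.1% crystal violet for 15 min, and counted; n = 3 versus DMSO.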

B16-F10 [9] = assay: Induction of cell cycle arrest in mouse B16-F10 cells assessed as accumulation of cells in G2/M phase at 100 nM measured after 48 hrs by PI/RNaseA staining based flow cytometry analysis (Rvb= 5.76%); assay type: functional
B16-F10 [10] = assay: Induction of apoptosis in mouse B16-F10 cells assessed as viable cells at 100 nM incubated for 48 hrs by Annexin V-FITC/PI analysis (reference value: 98.3 %); assay type: functional; details: read-out: Activity
B16-F10 [11] = assay: Induction of apoptosis in mouse B16-F10 cells assessed as early apoptotic cells at 100 nM incubated for 48 hrs by Annexin V-FITC/PI analysis (reference value: 1.68 %); assay type: functional
B16-F10 [12] = assay: Induction of apoptosis in mouse B16-F10 cells assessed as necrotic cells at 100 nM incubated for 48 hrs by Annexin V-FITC/PI analysis (reference value: 0.012 %); assay type: functional
B16-F10 [13] = assay: Induction of apoptosis in mouse B16-F10 cells assessed as early apoptotic cells at 25 nM incubated for 48 hrs by Annexin V-FITC/PI analysis (reference value: 1.68 %); assay type: functional
B16-F10 [14] = assay: Induction of apoptosis in mouse B16-F10 cells assessed as late apoptotic cells at 25 nM incubated for 48 hrs by Annexin V-FITC/PI analysis (reference value: 0.00 %); assay type: functional
B16-F10 [15] = assay: Induction of apoptosis in mouse B16-F10 cells assessed as necrotic cells at 25 nM incubated for 48 hrs by Annexin V-FITC/PI analysis (reference value: 0.012 %); assay type: functional
B16-F10 [16] = assay: Induction of apoptosis in mouse B16-F10 cells assessed as viable cells at 50 nM incubated for 48 hrs by Annexin V-FITC/PI analysis (reference value: 98.3 %); assay type: functional; details: read-out: Activity
B16-F10 [17] = assay: Induction of apoptosis in mouse B16-F10 cells assessed as late apoptotic cells at 50 nM incubated for 48 hrs by Annexin V-FITC/PI analysis (reference value: 1.68 %); assay type: functional
B16-F10 [18] = assay: Upregulation of AC-H3 in mouse B16-F10 cells incubated for 12 hrs by Western blot analysis; assay type: functional, cell-based; details: dose 20-200 nM, DDE = dose-dependent effect
Method in brief: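 B16-F10 cells (5 × 10⁵/well) treated 12 h with DMSO or compound, lysed in RIPA buffer. 30 μg protein separated by SDS-PAGE and blotted onto PVDF. Blocked 5% BSA 2 h, primary antibody overnight at 4 °C, secondary 1.5 h. Ac-H3 probed, with histone H3 and GAPDH as loading controls; band density quantified; three independent experiments.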

[19] = Hepatotoxicity in C57BL/6 mouse assessed as effect on ALB level in serum; assay type: toxicity
[20] = Hepatotoxicity in C57BL/6 mouse assessed as effect on AST level in serum; assay type: toxicity
[21] = Hepatotoxicity in C57BL/6 mouse assessed as effect on total bilirubin level in serum; assay type: toxicity
[22] = Nephrotoxicity in C57BL/6 mouse assessed as effect on globulin GLO level in serum; assay type: toxicity; details: in vivo
[23] = Nephrotoxicity in C57BL/6 mouse assessed as effect on creatinine level in serum; assay type: toxicity; details: in vivo
[24] = Toxicity in C57BL/6 mouse allografted with mouse B16-F10 cells assessed as body weight loss at 10 mg/kg, ip administered for 14 days; details: in vivo, 336 h

T1 sequence (P02550 whole entry, looked up): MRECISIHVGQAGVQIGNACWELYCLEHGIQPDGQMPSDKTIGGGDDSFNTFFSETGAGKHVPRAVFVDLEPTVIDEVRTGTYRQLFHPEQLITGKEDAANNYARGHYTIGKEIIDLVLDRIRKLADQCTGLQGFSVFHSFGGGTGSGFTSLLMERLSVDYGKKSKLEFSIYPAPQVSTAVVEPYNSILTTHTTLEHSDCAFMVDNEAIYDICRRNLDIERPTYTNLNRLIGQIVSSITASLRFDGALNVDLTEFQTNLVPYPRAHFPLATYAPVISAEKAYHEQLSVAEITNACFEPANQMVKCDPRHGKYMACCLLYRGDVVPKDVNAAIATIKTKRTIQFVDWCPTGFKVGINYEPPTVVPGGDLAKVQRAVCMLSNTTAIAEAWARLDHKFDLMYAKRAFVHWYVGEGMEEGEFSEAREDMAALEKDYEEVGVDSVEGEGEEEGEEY
T1 sequence (P02554 whole entry, looked up): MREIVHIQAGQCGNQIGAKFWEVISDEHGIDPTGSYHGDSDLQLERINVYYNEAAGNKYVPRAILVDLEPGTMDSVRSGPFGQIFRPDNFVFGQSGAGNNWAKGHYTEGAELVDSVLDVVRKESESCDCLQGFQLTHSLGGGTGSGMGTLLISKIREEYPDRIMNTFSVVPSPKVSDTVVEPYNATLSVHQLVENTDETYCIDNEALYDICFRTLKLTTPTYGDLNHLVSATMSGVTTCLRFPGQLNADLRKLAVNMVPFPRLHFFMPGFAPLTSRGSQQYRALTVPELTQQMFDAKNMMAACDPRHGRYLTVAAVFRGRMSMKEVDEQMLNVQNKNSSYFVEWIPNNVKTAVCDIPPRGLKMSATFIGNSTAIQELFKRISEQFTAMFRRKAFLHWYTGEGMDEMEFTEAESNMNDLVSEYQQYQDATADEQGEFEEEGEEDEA

`COc1cc(C(=O)c2csc(-c3ccc(NC(=O)CCCC(=O)Nc4ccccc4N)cc3)n2)cc(OC)c1OC` showed an IC50 (HCT-116) of 50 nM, an IC50 [1] of 300 nM and an IC50 [2] of 560 nM. The IC50 (Tubulin) was 12200 nM, the inhibition (Tubulin (Sus scrofa) [3]) was “Dde” and the inhibition (Tubulin (Sus scrofa) [4]) was “Active”. It also gave an Activity (B16-F10 [5]) of 27.32%, an Activity (B16-F10 [6]) of 17.63% and an Activity (B16-F10 [7]) of 7.18%. For the same molecule, the Activity (B16-F10 [8]) was “Active”, the Activity (B16-F10 [9]) was 83.26% and the viability at 0.1 µM (B16-F10 [10]) was 31.6%. The Activity (B16-F10 [11]) was 5.83%, the Activity (B16-F10 [12]) was 1.29% and the Activity (B16-F10 [13]) was 10.9%. It also gave an Activity (B16-F10 [14]) of 0%, an Activity (B16-F10 [15]) of 0% and a viability at 0.05 µM (B16-F10 [16]) of 58.9%. The Activity (B16-F10 [17]) was 32.3%, the Activity (B16-F10 [18]) was “Dde” and the Activity [19] was “Non-Toxic”. For the same molecule, the Activity [20] was “Non-Toxic”, the Activity [21] was “Non-Toxic” and the Activity [22] was “Non-Toxic”. The Activity [23] was “Non-Toxic” and the Activity [24] was “Non-Toxic”.
